CHRM4 PAM – potentiates acetylcholine response at human M4 receptor; P08173; CHO-K1 hM4/Gqi5, Fluo-8 calcium fluorescence, ACh EC20; 0% = ACh EC20, 100% = maximal ACh; 360,000 tested, 0.4% active; activation, % at 3 µM;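 active = activation above its plate's cutoff, the mean activation of sample wells plus 3 SD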
Target sequence (P08173 whole entry, looked up): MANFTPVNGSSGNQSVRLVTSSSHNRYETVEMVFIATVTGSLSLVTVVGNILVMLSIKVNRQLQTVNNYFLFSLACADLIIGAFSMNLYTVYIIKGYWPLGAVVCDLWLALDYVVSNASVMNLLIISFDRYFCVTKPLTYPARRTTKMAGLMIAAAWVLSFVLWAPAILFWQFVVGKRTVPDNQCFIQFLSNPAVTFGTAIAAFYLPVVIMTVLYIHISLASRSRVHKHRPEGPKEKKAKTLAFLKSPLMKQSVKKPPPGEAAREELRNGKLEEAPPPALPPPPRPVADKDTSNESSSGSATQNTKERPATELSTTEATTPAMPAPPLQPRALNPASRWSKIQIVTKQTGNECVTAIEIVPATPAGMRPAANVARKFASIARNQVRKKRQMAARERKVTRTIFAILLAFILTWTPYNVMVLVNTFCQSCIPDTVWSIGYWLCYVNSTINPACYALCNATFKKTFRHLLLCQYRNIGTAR
CHRM5 PAM – potentiates acetylcholine response at human M5 receptor. P08912. CHO-K1 hM5, Fluo-8 calcium, ACh EC20 PAM; 0% = ACh EC20, 100% = ACh EC100. activation, % at 3 µM. 360,000 tested, 0.3% active. AID 624038;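 active = activation above the run cutoff, the mean activation of all test compounds plus 3 SD, cut at about 18% in these data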
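Replicates: One well per compound, no replicates | System: Human M5 receptor in CHO-K1 cells | Benchmarks: Low control EC20 acetylcholine (0%), high control EC100 acetylcholine (100%) | Probe or stimulus: Acetylcholine, EC20 level | Times: Fluo-8 loading 80 min at 37 °C plus 30 min room temperature | Signal: Intracellular calcium via Fluo-8 fluorescence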
M4 ag – agonists of human muscarinic M4 receptor (CHRM4); 360,000 tested, 0.14% active; activation, % at 3 µM; CHO-K1 hM4/Gqi5, Fluo-8 calcium fluorescence; vehicle 0%, full acetylcholine response 100%;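 active = activation above the run mean over all test wells plus 3 SD, cut at about 32% in these data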;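 note: peak over basal fluorescence ratio per well then scaled between controls; 0% = DMSO wells and 100% = acetylcholine at EC100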
CHRM4 antagonist – CHRM4 antagonism in calcium assay | P08173 | CHO-hM4 cells, ACh EC80, Fluo-8 calcium fluorescence | inhibition, % at 3 µM | 360,000 tested, 0.73% active | AID 624125;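 active = inhibition above its plate's cutoff, the mean inhibition of sample wells plus 3 SD, cut at about 27% in these data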;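 note: 0% = acetylcholine EC80 with DMSO and 100% = DMSO without agonist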
CHRM5 agonist – CHRM5 agonism in calcium assay | 360,000 tested, 0.19% active | P08912 | CHO-K1 hM5 cells, Fluo-8 calcium fluorescence; 0% DMSO wells, 100% maximal acetylcholine response | activation, % at 3 µM;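 active = activation above the run's mean over test compounds plus 3 SD, cut at about 23% in these data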;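 note: signal is peak over basal fluorescence ratio across the kinetic read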
M5 antag – blocks acetylcholine activation of human M5 receptor. P08912. CHO-hM5 cells, Fluo-8 calcium fluorescence, ACh EC80. inhibition, % at 3 µM. 360,000 tested, 0.59% active. AID 624040;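 active = inhibition above a per-plate cutoff, the mean of that plate's test compounds plus 3 SD, cut at about 27% in these data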;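 note: 0% = acetylcholine EC80 with DMSO and 100% = DMSO without agonist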
An asterisk follows results filed as active. Most compounds without a hit are left out; they make up all but 1.9% or so of the library.

SMILES	CHRM4 PAM	CHRM5 PAM	M4 ag	CHRM4 antagonist	CHRM5 agonist	M5 antag
COCCN(C(=O)Cc1ccc(S(=O)(=O)N2CCOCC2)s1)c1c(N)n(CC(C)C)c(=O)[nH]c1=O	9.4	0.4	1.7	-20.4	2.7	-1.4
O=c1c2ccccc2nc2n1CCCCC2	-11.1	-8.3	0.4	13.9	-11.8	10.2
C[C@@H]1CN([C@@H](C)CO)C(=O)CCCn2nncc2CO[C@H]1CN(C)Cc1ccc(Oc2ccccc2)cc1	-12.2	-0.5	-0.1	31.3*	-3.1	3.8
Cc1noc(C)c1CN(C(=S)NC1CC2CCC1C2)c1ccccc1 (centres undefined)	-0.1	22.6*	-1.1	-5.1	-6.6	-5.4
Cc1ccc(/C=C/C(=O)c2cc(Br)ccc2OC(=O)c2ccco2)cc1	6.6	21.2*	0.0	-8.1	-3.3	-6.0
COc1ccc(/C=C/C(=O)CC(O)(c2ccccc2)C(F)(F)F)cc1 (centres undefined)	-13.6	-10.7	1.3	-1.4	-4.9	2.8
CN(C)S(=O)(=O)N1C(=O)c2ccccc2C1=O	3.5	-1.5	1.1	2.5	-4.1	1.6
Cc1ccc(-c2cc(C(=O)Nc3cc(C)ccc3O)no2)cc1	8.0	-1.5	1.0	-2.7	-0.3	11.1
CC(=O)Nc1cccc(NC(=O)C2CCCN2C(=O)Nc2cccc(C)c2)c1 (centres undefined)	3.1	2.5	2.6	9.8	0.6	2.1
O=C(COC(=O)c1ccccc1NCCO)NCc1cccs1	0.6	-7.1	1.5	-5.7	0.5	9.1
CC(Sc1nnc(C2CC2)n1-c1ccccc1)C(=O)N1CCNC1=O (centres undefined)	22.9*	-3.6	0.3	-10.7	2.7	2.5
O=C(CNC(=O)Cc1ccccc1)N=Nc1c(O)n(Cc2ccc3c(c2)OCO3)c2ccccc12	21.2*	11.0	0.7	-17.8	-4.3	-4.5
O=[N+]([O-])c1ccccc1S(=O)(=O)N1CCCC(C(F)(F)F)C1 (centres undefined)	-0.7	-6.2	-0.2	1.4	-4.0	6.8
Cc1nc(NC(=O)CSc2nnc(C3CC3)n2N)c(Cl)cc1Cl	8.1	-11.9	0.6	-14.0	-0.4	-0.1
Cc1cc(C)n(CC(=O)c2ccc(Br)cc2)c(=O)c1C#N	-2.7	-5.2	3.6	3.0	-1.1	-7.3
CCN(CC)C(=O)c1cccc(-c2csc(C(O)c3ccc(F)cc3)n2)c1 (centres undefined)	1.6	-10.1	11.6	-8.0	5.7	1.6
O=[N+]([O-])c1ccccc1S(=O)(=O)N1CCSCC1	-1.2	-2.3	1.4	4.4	2.8	3.8
Cc1ccc2c(C(=O)CN3CCOCC3)c(C)[nH]c2c1	9.7	24.5*	0.4	-10.4	2.0	-11.8
O=C(CNC(=O)c1ccc(F)cc1)N/N=C/c1cn[nH]c1-c1ccccc1	11.1	1.3	1.0	1.9	-0.9	-9.3
CC1(C)N=C(N)N=C(N)N1c1ccc(CCCCc2ccccc2)cc1	-9.0	-19.9	-0.5	9.0	-3.7	40.9*
CC1(C(=O)NCC2CC2)Cc2c(-c3cccc(C(F)(F)F)c3)ccnc2O1 (centres undefined)	2.4	1.2	-0.5	4.2	-0.2	-2.8
O=C(O)c1cccc2c1C(=O)N(Cc1ccncc1)C2	32.1*	5.5	0.6	19.7	0.1	-0.9
COCc1ccc(CN2CCCC(CCC(=O)NCc3ccc(C)o3)C2)o1 (centres undefined)	3.2	7.5	0.8	-14.0	-0.9	-7.1
COc1ccc(-c2cc(C(=O)N3CCN(c4ccccn4)CC3)c3ccccc3n2)cc1	-26.0	-16.7	15.9	27.0*	2.2	24.6
Cc1c(C(=O)Nc2ccc3c(c2)OCCO3)oc2ccc(Br)cc12	23.2*	4.2	0.6	-9.7	-3.3	2.1
SMILES	CHRM4 PAM	CHRM5 PAM	M4 ag	CHRM4 antagonist	CHRM5 agonist	M5 antag
O=C(NCc1ccc(F)cc1)C1CC(=O)N(CCc2ccccc2)C1 (centres undefined)	-3.4	18.6*	2.6	14.6	0.2	5.9
CCOC(=O)CSc1nc(C)c2cccc(C)c2n1	7.7	19.2*	0.5	-7.9	-0.4	-5.1
C[C@H](CO)N1C[C@H](C)[C@H](CN(C)S(=O)(=O)c2ccccc2)Oc2ccc(NC(=O)NC3CCCCC3)cc2CC1=O	-17.4	-1.7	-0.3	98.7*	-3.4	13.9
COc1cc(C(CCN2CCCC(C)C2)c2c(OC)cc(OC)c3c2OC(=O)CC3c2ccc(N(C)C)cc2)cc(OC)c1OC (centres undefined)	10.1	21.6*	2.6	3.1	2.4	-2.3
COc1cccc2cc(-c3ccccc3)oc12	4.0	-6.7	-0.8	-8.2	-3.9	16.4
CCCCc1nnc(NC(=O)c2oc3ccc(OC)cc3c2C)s1	14.8	19.3*	0.4	-15.3	-2.9	-16.1
Cc1cc(-c2nnc(CCC(=O)N3CCN(Cc4cccnc4)CC3)o2)c(C)o1	4.8	5.6	1.1	1.3	0.4	-15.0
CCN(Cc1ccc(OC)c(F)c1)C(C)C(=O)Nc1ccc(S(=O)(=O)N2CCCC2)cc1 (centres undefined)	-7.7	-0.9	0.3	-3.4	-1.2	-3.0
O=C1OC(C(=O)Nc2ccccc2)Cc2ccccc21 (centres undefined)	12.3	8.6	1.3	-1.2	-2.7	2.5
CC(OC(=O)CCCN=C1NS(=O)(=O)c2ccccc21)C(=O)c1ccccc1 (centres undefined)	2.6	-1.1	18.4	-10.9	25.7*	2.4
CCCNC(=O)CNC(=O)c1ccc(C#N)cc1	19.4	7.8	0.6	-12.9	5.2	-0.8
C[C@@]12C(=O)Nc3cc(F)ccc3C(=O)N1[C@H]1c3ccccc3OC[C@@H]1[C@@H]2c1ccccc1	-21.4	-36.3	3.5	73.3*	-3.1	11.8
CN(C)CCN(Cc1ccco1)c1ccccn1	-1.5	-15.7	0.6	1.2	-10.9	16.6
CCN(CC)S(=O)(=O)c1ccc(NC(=O)Nc2cccc(C(F)(F)F)c2)cc1	-10.6	-15.1	17.2	8.6	8.6	29.8*
O=C(CCNc1cccc(F)c1)c1cccc([N+](=O)[O-])c1	-8.2	-9.2	1.5	-14.1	-10.0	7.8
CCC1CCCCN1CCCNC(=O)CSc1nc2nc(C)c(Cc3ccccc3)c(C)n2n1 (centres undefined)	-12.1	-6.7	1.8	8.2	-8.1	8.7
Cc1ccc(NS(=O)(=O)c2ccc(OCC(=O)Nc3cccc([N+](=O)[O-])c3)c(C)c2)cc1	-27.7	-7.8	4.1	29.9*	-5.3	8.8

Screens from PubChem BioAssay.
